According to ChEMBL document CHEMBL1132367, “Synthesis of novel GABA uptake inhibitors. 3. Diaryloxime and diarylvinyl ether derivatives of nipecotic acid and guvacine as anticonvulsant agents” (J Med Chem, 1999):

Legend:
Mus musculus = species on record: Mus musculus; experiment: Evaluation for Ataxia (neurological toxicity) in mice using a rotarod apparatus.; type: functional
Procedure, shortened: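 NMRI mice trained 2 min on a rod rotating at 6 rev/min toward the animal, then dosed i.p. with test compound (n = 8/dose) as in the seizure test and placed on the rod. ED50 is the dose producing falls in 50% of mice.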

[1] = biological target: Sodium- and chloride-dependent GABA transporter 1 (Rattus norvegicus, UniProt P23978); experiment: In vitro inhibition of [3H]GABA uptake at the Sodium- and chloride-dependent GABA transporter 1 (GAT-1) uptake site in rat brain synaptosomes; type: subcellular
Procedure, shortened: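 Rat forebrain homogenised in ice-cold 0.32 M sucrose and spun at 600g for 10 min at 4 °C; pellet resuspended in Na phosphate/glucose buffer, pH 7.4. Synaptosomes (0.1 mg protein) preincubated with compound for 8 min at 30 °C, then 8 min with [3H]-GABA and unlabeled GABA (each […] final). Filtration assay; nipecotic acid defined non-carrier uptake. IC50 from ≥3-point curves; Ki = IC50/(1+[L]/Km), [L] 25 nM, Km 3700 nM.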

[2] = biological target: GABA transporter (Mus musculus) (UniProt P31650+P31651+P31649+P31648); experiment: Dose that protected 50% of the mice against seizures induced by intraperitoneally administered DMCM (15 mg/Kg) 30 min after intraperitoneal administration; type: functional, organism-based
Procedure, shortened: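 Male or female NMRI mice, 20–25 g, given test compound i.p.; 30 min later DMCM 15 mg/kg i.p. Eight mice per dose. Animals showing no clonic seizures within 15 min counted as protected. ED50 is the dose protecting 50% of mice.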

| Ki [1] | Structure (SMILES) | ED50 (Mus musculus) | ED50 [2] |
| --- | --- | --- | --- |
| 0.064 µM | Cc1ccccc1/C(=C\OCCN1CCC=C(C(=O)O)C1)c1cccc(Cl)c1 | 16.7 mg/kg | 1.6 mg/kg |
| 0.083 µM | COc1cccc(/C(=C\OCCN2CCC[C@@H](C(=O)O)C2)c2ccccc2C)c1 | 3.8 mg/kg | 1.6 mg/kg |
